Legend:
[1] = molecular target: T1, Arachidonate 12-lipoxygenase (Rattus norvegicus) (UniProt Q02759); assay: In vitro inhibitory activity against rat platelet 12-lipoxygenase at 30 uM
T1 sequence (whole entry): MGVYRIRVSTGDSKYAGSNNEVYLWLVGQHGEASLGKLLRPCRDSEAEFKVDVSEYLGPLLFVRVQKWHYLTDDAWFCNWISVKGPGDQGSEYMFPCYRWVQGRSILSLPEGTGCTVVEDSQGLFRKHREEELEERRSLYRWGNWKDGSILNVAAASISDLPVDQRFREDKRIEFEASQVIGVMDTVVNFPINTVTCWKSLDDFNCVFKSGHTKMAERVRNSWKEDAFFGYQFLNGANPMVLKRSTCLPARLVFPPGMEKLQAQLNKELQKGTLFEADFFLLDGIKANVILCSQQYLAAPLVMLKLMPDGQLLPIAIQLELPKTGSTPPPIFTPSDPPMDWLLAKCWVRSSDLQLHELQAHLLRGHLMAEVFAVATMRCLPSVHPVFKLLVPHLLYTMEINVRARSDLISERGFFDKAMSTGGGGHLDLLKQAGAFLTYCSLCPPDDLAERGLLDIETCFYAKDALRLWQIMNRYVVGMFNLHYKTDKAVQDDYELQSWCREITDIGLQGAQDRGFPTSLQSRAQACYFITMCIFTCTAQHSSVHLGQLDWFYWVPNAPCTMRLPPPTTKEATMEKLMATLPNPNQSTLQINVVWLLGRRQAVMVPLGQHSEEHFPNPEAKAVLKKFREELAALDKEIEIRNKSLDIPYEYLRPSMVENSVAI
Method in brief: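 Cell-free cytosolic 12-lipoxygenase from Sprague-Dawley rat platelets (0.4 mg/mL), preincubated 5 min at 30 °C with compound in DMSO (≤0.1% final), 25 mM Tris pH 7.4, 1 μM indomethacin, 100 μM glutathione; reaction started with 6 μM [14C]arachidonic acid and quenched with citric acid/NDGA after 3 min. 12-HETE isolated by TLC and counted by scintillation; % inhibition, duplicate.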

[2] = molecular target: T2, Polyunsaturated fatty acid 5-lipoxygenase (Homo sapiens, UniProt P09917); assay: In vitro inhibitory activity against polymorphonuclear leukocyte 5-lipoxygenase in human cell at 10 uM
T2 sequence (P09917 whole entry): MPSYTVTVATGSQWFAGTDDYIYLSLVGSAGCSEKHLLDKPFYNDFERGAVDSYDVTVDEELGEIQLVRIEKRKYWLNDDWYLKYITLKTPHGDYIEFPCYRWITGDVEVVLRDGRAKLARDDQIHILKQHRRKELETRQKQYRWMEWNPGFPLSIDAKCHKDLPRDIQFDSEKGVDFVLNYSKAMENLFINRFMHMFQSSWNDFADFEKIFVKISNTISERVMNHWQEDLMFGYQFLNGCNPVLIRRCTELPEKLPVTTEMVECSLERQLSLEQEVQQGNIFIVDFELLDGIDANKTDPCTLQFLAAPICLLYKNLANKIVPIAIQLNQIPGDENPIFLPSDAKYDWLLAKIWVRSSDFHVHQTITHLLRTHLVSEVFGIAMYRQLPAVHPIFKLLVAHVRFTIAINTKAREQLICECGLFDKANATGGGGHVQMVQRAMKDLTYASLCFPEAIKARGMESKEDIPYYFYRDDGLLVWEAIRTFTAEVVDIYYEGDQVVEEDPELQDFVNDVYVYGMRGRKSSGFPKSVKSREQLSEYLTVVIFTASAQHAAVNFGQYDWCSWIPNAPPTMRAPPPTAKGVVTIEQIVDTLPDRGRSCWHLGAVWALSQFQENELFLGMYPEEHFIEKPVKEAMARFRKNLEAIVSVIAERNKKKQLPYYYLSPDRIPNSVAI
Method in brief: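 Human PMNs from venous blood of a healthy volunteer (EDTA) were purified by dextran sedimentation, a Percoll gradient and NH4Cl red-cell lysis (>90% pure). They were held in Ca/Mg PBS with 1 mg/mL glucose and 1 μM indomethacin, then challenged with A23187 (0.8 μM) and [14C]arachidonic acid (4 μM) for 3 min. 5-HETE was measured by TLC and scintillation counting.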

[3] = molecular target: T3, Polyunsaturated fatty acid 5-lipoxygenase (Rattus norvegicus) (UniProt P12527); assay: In vitro inhibitory activity against polymorphonuclear leukocyte 5-lipoxygenase in rat cell at 1 uM
T3 sequence (whole entry): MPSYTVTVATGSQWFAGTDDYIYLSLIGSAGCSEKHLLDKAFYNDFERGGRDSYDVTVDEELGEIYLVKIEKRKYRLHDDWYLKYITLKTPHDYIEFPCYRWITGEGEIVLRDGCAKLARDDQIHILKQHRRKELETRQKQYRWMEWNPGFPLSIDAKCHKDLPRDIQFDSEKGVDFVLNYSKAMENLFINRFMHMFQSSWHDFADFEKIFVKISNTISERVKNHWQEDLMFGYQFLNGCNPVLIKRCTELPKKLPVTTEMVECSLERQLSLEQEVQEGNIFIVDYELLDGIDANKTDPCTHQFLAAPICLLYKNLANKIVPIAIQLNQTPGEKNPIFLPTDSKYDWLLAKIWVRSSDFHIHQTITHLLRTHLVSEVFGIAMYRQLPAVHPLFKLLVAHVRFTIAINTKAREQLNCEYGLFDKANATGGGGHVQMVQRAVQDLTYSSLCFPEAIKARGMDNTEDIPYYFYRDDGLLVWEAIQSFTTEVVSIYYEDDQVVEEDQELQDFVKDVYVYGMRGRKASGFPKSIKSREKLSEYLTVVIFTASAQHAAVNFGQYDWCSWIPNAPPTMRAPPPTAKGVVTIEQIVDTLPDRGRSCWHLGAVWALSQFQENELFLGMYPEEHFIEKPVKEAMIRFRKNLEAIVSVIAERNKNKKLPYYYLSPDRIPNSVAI
Method in brief: (§1)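 Intact glycogen-elicited peritoneal PMNs pooled from 4–5 Sprague-Dawley rats (250 g), preincubated 5 min at 30 °C with compound in DMSO (≤0.1% final) plus 1 μM indomethacin. Challenge with [14C]arachidonic acid (4 μM) and A23187 (0.8 μM) for 3 min. Extraction, TLC, 5-HETE by scintillation counting.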

[4] = molecular target: Cyclooxygenase (Rattus norvegicus) (UniProt P35355+Q63921); assay: Inhibition of Prostaglandin G/H synthase in rat polymorphonuclear leukocytes; format: cell-based; set-up: concentration or dose not given beside the values; conditions: concentration not given here
Method in brief: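 Homogenate of glycogen-elicited rat peritoneal PMNs in 0.1 M Tris-HCl pH 8.2 with 10 μM NDGA, preincubated 5 min at 37 °C with compound (≤0.1% DMSO). [14C]arachidonic acid (8 μM) added with 4 mM glutathione and epinephrine; 10 min reaction. TxB2 and PGF2α separated by TLC and counted.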

12-lipoxygenase = 12-lipoxygenase (Rattus norvegicus, UniProt F1LQ70); assay: In vitro inhibitory activity against rat platelet 12-lipoxygenase
Cavia porcellus [5] = assay: In vivo inhibitory activity against guinea pig systemic anaphylaxis when administered a compound dose (200 mg/kg) perorally; format: functional; conditions: po
Method in brief: (§2)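 Male Hartley guinea pigs sensitised ip with ovalbumin (2.7 mg/kg) plus LPS adjuvant, then challenged 2 weeks later with 1% ovalbumin aerosol for 30 s. Pretreated with pyrilamine, indomethacin and propranolol 20 min before challenge. Compound given in PEG 400 1 h before challenge.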

Mus musculus = assay: In vivo inhibition of mouse ear inflammation; format: functional; set-up: concentration or dose not given beside the values
Method in brief: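 Compound or ethanol vehicle applied topically to one ear of male DBA/2J mice 60 min before arachidonic acid (2 mg/ear). […] Groups of 5 mice.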

[6] = molecular target: T2, Polyunsaturated fatty acid 5-lipoxygenase; assay: In vitro inhibition of polymorphonuclear leukocyte derived human 5-lipoxygenase
Method in brief: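 PMNs from venous blood of healthy volunteers, isolated by dextran sedimentation and Percoll gradient (>90% pure) and held in Ca/Mg PBS with 1 mg/mL glucose and 1 μM indomethacin. Challenged with calcium ionophore and [14C]arachidonic acid for 3 min. 5-HETE measured by TLC and scintillation counting; IC50 read graphically.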

[7] = molecular target: T4, Polyunsaturated fatty acid 5-lipoxygenase (Rattus norvegicus, UniProt P12527); assay: In vitro inhibition of rat polymorphonuclear leukocyte 5-lipoxygenase; method in brief: as §1
T4 sequence (P12527 whole entry): T3 sequence (whole entry)

Cavia porcellus [8] = assay: In vivo inhibitory activity against guinea pig systemic anaphylaxis when administered a compound dose (10 mg/kg) intravenously; format: functional; conditions: iv
Cavia porcellus [9] = assay: In vivo inhibitory activity against guinea pig systemic anaphylaxis when administered a compound dose (50 mg/kg) perorally; format: functional; conditions: po; method in brief: as §2

12-lipoxygenase, sequence (F1LQ70 whole entry, looked up): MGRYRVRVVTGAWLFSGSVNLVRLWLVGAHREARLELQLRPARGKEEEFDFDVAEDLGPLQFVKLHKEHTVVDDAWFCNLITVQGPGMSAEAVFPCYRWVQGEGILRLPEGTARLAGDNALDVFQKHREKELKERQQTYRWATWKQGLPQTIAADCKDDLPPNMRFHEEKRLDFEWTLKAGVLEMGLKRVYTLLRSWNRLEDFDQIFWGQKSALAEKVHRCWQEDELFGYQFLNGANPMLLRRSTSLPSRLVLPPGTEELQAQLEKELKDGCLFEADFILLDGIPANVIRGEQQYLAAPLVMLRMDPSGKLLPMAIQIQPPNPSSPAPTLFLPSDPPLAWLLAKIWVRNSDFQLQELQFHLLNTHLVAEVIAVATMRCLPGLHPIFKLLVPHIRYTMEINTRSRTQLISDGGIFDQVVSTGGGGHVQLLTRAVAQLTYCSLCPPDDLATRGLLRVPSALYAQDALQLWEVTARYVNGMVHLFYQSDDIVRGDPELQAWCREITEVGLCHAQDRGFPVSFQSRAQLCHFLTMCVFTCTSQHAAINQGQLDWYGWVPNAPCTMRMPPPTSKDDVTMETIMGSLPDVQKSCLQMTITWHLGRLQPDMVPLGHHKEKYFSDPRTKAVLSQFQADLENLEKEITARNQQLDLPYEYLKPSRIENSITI

inhibition [1] [%]	Inhibition [2] [%]	inhibition [3] [%]	inhibition [4] [%]	Ki (12-lipoxygenase) [nM]	IC50 [6] [nM]	IC50 [7] [nM]	SMILES	inhibition in vivo at 200 mg/kg (Cavia porcellus [5]) [%]	Inhibition (Mus musculus) [%]	inhibition in vivo at 10 mg/kg (Cavia porcellus [8]) [%]	inhibition in vivo at 50 mg/kg (Cavia porcellus [9]) [%]
3	< 10	24	< 10	–	–	–	O=C(/C=C/c1ccc(OCc2ccccc2)cc1)N(O)CCc1ccccc1	–	–	–	–
–	–	–	< 10	1600	–	–	O=C(Cc1ccc(OCc2ccccc2)cc1)N(O)CCc1ccccc1	17	39	–	–
–	–	–	44	–	180	300	O=C(CCCc1ccccc1)N(O)CCc1ccccc1	–	56	50	17
